Source: ChEMBL document CHEMBL4680083, “Identification of Tricyclic Agonists of Sphingosine-1-phosphate Receptor 1 (S1P) Employing Ligand-Based Drug Design” (J Med Chem, 2016)
The source made the active and inactive calls. No cut-off for these calls is given here.

How the values were obtained:
[1] = Cmax in rat at 1 mg/kg, po or 1 mg/kg, iv; assay type: ADME, organism-based; parameters: dose 1 mg/kg; conditions: in vivo
[2] = Volume of distribution at steady state in rat at 1 mg/kg, po or 1 mg/kg, iv; assay type: ADME, organism-based; conditions: in vivo, read-out: Vdss
Cytochrome P450 2D6 = Cytochrome P450 2D6 (Homo sapiens, UniProt P10635); assay: Inhibition of CYP2D6 (unknown origin); assay type: ADME
Rattus norvegicus [3] = assay: Reduction in circulating lymphocytes count in Lewis rat blood at 1 mg/kg, po measured at 24 hrs by hematology analyzer based analysis; assay type: functional; parameters: scale not given: the % may be the effect or the level left
How it was run: (§1)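 Lewis rats were given an oral dose as a solution or suspension in PEG300, with controls receiving vehicle only. Blood was taken by retro-orbital bleeding under isoflurane at 4 and 24 h. Lymphocytes were counted on a hematology analyzer. Reduction is relative to the vehicle group, averaged over the animals in each group (n = 3−4).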

[4] = biological target: T1, Nuclear receptor subfamily 1 group I member 2 (Homo sapiens, UniProt O75469); assay: Transactivation of PXR (unknown origin); assay type: ADME
T1 sequence (O75469 whole entry): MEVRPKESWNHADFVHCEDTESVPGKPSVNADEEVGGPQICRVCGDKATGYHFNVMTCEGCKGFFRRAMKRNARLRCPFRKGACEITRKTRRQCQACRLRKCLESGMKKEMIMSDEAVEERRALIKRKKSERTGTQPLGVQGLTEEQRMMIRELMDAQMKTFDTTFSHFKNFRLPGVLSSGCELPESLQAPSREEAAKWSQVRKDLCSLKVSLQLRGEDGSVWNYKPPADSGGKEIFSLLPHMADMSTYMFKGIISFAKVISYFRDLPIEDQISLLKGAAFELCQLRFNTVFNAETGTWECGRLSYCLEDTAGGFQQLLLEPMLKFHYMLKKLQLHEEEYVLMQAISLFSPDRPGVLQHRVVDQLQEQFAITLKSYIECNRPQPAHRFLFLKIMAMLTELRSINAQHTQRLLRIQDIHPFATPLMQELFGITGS

Cytochrome P450 2C8 = biological target: T2, Cytochrome P450 2C8 (Homo sapiens, UniProt P10632); assay: Inhibition of CYP2C8 (unknown origin); assay type: ADME
T2 sequence (P10632 whole entry): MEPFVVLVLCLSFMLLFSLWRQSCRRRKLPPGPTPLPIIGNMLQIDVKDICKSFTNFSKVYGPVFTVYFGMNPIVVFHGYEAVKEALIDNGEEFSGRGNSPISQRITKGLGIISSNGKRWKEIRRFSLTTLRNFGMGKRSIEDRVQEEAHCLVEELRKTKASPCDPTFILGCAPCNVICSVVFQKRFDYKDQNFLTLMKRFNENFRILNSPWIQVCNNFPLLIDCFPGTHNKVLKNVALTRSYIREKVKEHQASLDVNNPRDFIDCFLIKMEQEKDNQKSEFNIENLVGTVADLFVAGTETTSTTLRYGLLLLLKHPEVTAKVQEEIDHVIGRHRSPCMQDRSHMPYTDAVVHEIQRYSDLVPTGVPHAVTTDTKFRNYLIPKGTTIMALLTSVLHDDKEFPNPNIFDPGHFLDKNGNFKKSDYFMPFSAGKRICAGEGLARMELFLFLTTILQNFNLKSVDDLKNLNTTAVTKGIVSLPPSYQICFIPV

Rattus norvegicus [5] = assay: Reduction in circulating lymphocytes count in Lewis rat blood administered orally measured at 4 to 24 hrs by hematology analyzer based analysis; assay type: functional, organism-based; how it was run: as §1
Cytochrome P450 3A4 = Cytochrome P450 3A4 (Homo sapiens, UniProt P08684); assay: Inhibition of CYP3A4 (unknown origin) using 7-benzyloxy resorufin as substrate; assay type: ADME
[6] = Protein binding in human assessed as bound fraction; assay type: ADME; conditions: read-out: PB (converted)
[7] = AUC in cynomolgus monkey at 0.5 mg/kg, po; assay type: ADME, organism-based, Macaca fascicularis; parameters: dose 0.5 mg/kg; conditions: in vivo
Cytochrome P450 1A2 = biological target: T3, Cytochrome P450 1A2 (Homo sapiens, UniProt P05177); assay: Inhibition of CYP1A2 (unknown origin); assay type: ADME
T3 sequence (P05177 whole entry): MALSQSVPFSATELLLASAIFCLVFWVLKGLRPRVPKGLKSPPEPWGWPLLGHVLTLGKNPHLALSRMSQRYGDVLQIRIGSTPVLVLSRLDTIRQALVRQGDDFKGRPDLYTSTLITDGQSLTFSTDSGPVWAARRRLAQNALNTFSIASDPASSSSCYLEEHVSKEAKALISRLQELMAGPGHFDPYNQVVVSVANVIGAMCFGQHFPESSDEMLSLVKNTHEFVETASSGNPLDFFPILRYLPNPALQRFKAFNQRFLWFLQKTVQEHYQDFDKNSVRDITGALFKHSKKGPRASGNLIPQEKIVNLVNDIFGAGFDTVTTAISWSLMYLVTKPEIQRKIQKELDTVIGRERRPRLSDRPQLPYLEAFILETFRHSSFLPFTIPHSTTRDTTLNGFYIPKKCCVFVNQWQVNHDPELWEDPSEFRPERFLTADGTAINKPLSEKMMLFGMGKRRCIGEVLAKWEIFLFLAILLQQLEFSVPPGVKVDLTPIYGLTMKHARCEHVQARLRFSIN

[8] = Tmax in cynomolgus monkey at 0.5 mg/kg, po or 0.5 mg/kg, iv; assay type: ADME, organism-based, Macaca fascicularis; conditions: in vivo
[9] = Volume of distribution at steady state in dog at 0.1 mg/kg, po or 0.1 mg/kg, iv; assay type: ADME, organism-based, Canis lupus familiaris; conditions: in vivo, read-out: Vdss
Rattus norvegicus [10] = assay: Antiarthritic activity in Lewis rat model of Complete Freund's adjuvant-induced arthritis at 0.03 mg/kg, po QD administered for 21 days after CFA injection and measured weekly three times upto day 21 by water displacement plethysmometry; assay type: functional, organism-based; conditions: time 21.0 day
How it was run: (§2)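 Male Lewis rats, 200−225 g, n = 8 per group. Immunized at the tail base with 100 μL of 10 mg/mL ground Mycobacterium butyricum in incomplete Freund's adjuvant. Oral dosing once daily in PEG300 vehicle from the day of immunization for 21 days, at 0.03, 0.1 or 1.0 mg/kg. Dexamethasone 0.1 mg/kg PO QD as positive control. Paw volume by water displacement plethysmometry, day 7 to day 21.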

[11] = Metabolic stability in monkey assessed as half-life; assay type: ADME, Macaca mulatta; conditions: rhesus monkey
[12] = Volume of distribution at steady state in cynomolgus monkey at 0.5 mg/kg, po or 0.5 mg/kg, iv; assay type: ADME, organism-based, Macaca fascicularis; conditions: in vivo, read-out: Vdss
Cytochrome P450 2C19 = Cytochrome P450 2C19 (Homo sapiens, UniProt P33261); assay: Inhibition of CYP2C19 (unknown origin); assay type: ADME
[13] = Clearance in rat at 1 mg/kg, po or 1 mg/kg, iv; assay type: ADME, organism-based; conditions: in vivo
[14] = biological target: Sphingosine 1-phosphate receptor 1 (Homo sapiens, UniProt P21453); assay: Binding affinity to human S1P1
[15] = Half-life in mouse at 5 mg/kg, po or 2 mg/kg, iv; assay type: ADME, organism-based; conditions: in vivo
Rattus norvegicus [16] = assay: Antiarthritic activity in Lewis rat model of Complete Freund's adjuvant-induced arthritis assessed as inhibition in paw swelling at 0.1 to 1 mg/kg, po qd administered for 21 days after CFA injection and measured weekly three times upto day 21 by water displacement plethysmometry; assay type: functional, organism-based; conditions: dose 0.1-1 mg/kg, time 21.0 day; how it was run: as §2
[17] = Protein binding in monkey assessed as bound fraction; assay type: ADME, Macaca mulatta; conditions: rhesus monkey; read-out: PB (converted)
[18] = AUC in dog at 0.1 mg/kg, po; assay type: ADME, organism-based, Canis lupus familiaris; parameters: dose 0.1 mg/kg; conditions: in vivo

Sequence of Cytochrome P450 2D6 (P10635 whole entry): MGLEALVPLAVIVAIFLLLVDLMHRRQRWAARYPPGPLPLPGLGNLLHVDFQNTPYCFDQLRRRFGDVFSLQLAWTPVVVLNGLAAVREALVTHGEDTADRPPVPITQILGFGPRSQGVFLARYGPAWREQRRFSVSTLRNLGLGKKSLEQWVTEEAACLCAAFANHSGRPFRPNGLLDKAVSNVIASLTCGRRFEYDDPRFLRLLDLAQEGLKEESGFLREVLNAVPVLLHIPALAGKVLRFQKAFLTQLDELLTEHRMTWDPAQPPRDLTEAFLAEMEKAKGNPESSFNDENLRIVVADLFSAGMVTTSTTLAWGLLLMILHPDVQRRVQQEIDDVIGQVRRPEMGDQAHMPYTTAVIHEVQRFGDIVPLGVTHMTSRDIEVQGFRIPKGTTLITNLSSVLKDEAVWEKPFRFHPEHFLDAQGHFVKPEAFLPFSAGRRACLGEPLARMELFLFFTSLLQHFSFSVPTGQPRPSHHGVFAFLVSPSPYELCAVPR
Sequence of Sphingosine 1-phosphate receptor 1 (P21453 whole entry): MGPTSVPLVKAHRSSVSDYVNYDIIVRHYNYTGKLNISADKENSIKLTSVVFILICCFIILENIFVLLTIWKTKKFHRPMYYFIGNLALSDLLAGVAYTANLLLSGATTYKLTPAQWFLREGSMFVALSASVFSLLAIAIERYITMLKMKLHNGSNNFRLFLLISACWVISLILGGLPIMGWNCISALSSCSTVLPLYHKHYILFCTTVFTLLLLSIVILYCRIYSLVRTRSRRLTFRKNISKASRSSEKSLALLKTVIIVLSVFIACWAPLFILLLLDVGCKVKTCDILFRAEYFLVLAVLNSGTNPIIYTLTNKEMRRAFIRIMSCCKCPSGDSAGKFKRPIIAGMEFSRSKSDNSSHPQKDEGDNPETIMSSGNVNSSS
Sequence of Cytochrome P450 2C19 (P33261 whole entry): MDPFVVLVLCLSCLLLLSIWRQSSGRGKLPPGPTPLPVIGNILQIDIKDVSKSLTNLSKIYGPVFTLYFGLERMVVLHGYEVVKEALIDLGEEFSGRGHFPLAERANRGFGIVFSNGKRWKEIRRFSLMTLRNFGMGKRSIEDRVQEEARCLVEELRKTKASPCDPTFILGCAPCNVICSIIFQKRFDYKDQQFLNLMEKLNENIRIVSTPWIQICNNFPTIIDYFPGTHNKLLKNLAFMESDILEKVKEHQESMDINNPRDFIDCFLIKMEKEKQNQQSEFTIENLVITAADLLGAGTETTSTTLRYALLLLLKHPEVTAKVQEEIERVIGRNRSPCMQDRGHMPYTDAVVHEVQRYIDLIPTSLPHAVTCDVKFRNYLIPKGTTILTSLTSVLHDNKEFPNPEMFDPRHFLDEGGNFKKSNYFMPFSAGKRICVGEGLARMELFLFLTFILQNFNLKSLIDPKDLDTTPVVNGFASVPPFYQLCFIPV
Sequence of Cytochrome P450 3A4 (P08684 whole entry): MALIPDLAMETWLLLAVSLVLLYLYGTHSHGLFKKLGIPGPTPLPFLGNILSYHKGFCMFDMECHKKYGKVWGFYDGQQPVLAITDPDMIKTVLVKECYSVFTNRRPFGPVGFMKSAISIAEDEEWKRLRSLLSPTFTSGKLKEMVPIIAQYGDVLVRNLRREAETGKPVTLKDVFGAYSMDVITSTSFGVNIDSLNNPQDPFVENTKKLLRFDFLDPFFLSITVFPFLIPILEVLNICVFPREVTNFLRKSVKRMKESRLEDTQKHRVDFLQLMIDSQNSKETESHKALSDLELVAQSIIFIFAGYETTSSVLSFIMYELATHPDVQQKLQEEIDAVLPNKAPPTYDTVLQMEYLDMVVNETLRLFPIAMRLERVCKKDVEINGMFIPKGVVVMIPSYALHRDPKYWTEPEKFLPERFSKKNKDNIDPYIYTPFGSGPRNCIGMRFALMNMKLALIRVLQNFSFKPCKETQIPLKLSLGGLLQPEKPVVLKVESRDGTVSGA

Cmax [1]: 140 nM
Vd [2]: 4.8 L/kg
IC50 (Cytochrome P450 2D6): > 40 µM
EC50 [4]: > 50 µM
IC50 (Cytochrome P450 2C8): 14 µM
EC50 (Rattus norvegicus [5]): 0.0025 µM
IC50 (Cytochrome P450 3A4): > 40 µM
fraction unbound [6]: 0.004
AUC [7]: 3.4 µM·h
IC50 (Cytochrome P450 1A2): > 40 µM
Tmax [8]: 4 h
Vd [9]: 2.5 L/kg
half-life [11]: > 2 h
Vd [12]: 3.6 L/kg
IC50 (Cytochrome P450 2C19): > 40 µM
clearance [13]: 8.5 mL/min/kg
IC50 [14]: 0.00038 µM
half-life [15]: 15 h
fraction unbound [17]: 0.005
AUC [18]: 2.3 µM·h
Structure (SMILES): O=C(O)C1CN(Cc2ccc3c(c2)CCc2c-3noc2-c2onc(-c3ccccc3)c2C(F)(F)F)C1
Activity (Rattus norvegicus [3]): 80%
Activity (Rattus norvegicus [10]): inactive
Activity (Rattus norvegicus [16]): Active
